Results as given in ChEMBL document CHEMBL1151705, “Novel azalides derived from 16-membered macrolides. Part II: Isolation of the linear 9-formylcarboxylic acid and its sequential macrocyclization with an amino alcohol or an azidoamine” (2008).
Values after ≈ are worked out from the molar mass of the structure shown. Each block holds one compound with its values, some of them ahead of it.

What was measured:
Type in all cases: functional
Streptococcus pneumoniae [1] = test: Antimicrobial activity against Streptococcus pneumoniae 9 expressing mefA after 20 hrs by agar dilution method
In short: (§1)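 Streptococci, H. influenzae and M. catarrhalis were precultured on blood agar plates. Suspensions of about 10⁶ CFU/ml were inoculated onto sensitivity disk agar supplemented with 5% horse blood and incubated at 37 °C for 20 h. MIC was read as the lowest drug concentration with no visible growth.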

Moraxella catarrhalis [2] = test: Antimicrobial activity against drug-susceptible Moraxella catarrhalis 2 after 20 hrs by agar dilution method; in short: as §1
Streptococcus pneumoniae [3] = test: Antimicrobial activity against Streptococcus pneumoniae 10 expressing mefA after 20 hrs by agar dilution method; in short: as §1
Streptococcus pyogenes [4] = test: Antimicrobial activity against Streptococcus pyogenes 3 expressing mefA after 20 hrs by agar dilution method; in short: as §1
Streptococcus pneumoniae [5] = test: Antimicrobial activity against drug-susceptible Streptococcus pneumoniae 3 after 20 hrs by agar dilution method; in short: as §1
Streptococcus pneumoniae [6] = test: Antimicrobial activity against drug-susceptible Streptococcus pneumoniae DP1 Type1 after 20 hrs by agar dilution method; in short: as §1
Staphylococcus aureus [7] = test: Antimicrobial activity against drug-susceptible Staphylococcus aureus 2 after 20 hrs by agar dilution method
In short: (§2)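 Agar dilution MIC. S. aureus seed culture was grown in sensitivity test broth. Cell suspension (about 10⁶ CFU/ml) was inoculated onto sensitivity disk agar with 5% horse blood and incubated at 37 °C for 20 h. MIC was the lowest drug concentration that prevented visible growth.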

Haemophilus influenzae [8] = test: Antimicrobial activity against drug-susceptible Haemophilus influenzae 2 after 20 hrs by agar dilution method; in short: as §1
Staphylococcus aureus [9] = test: Antimicrobial activity against drug-susceptible Staphylococcus aureus 3 after 20 hrs by agar dilution method; in short: as §2
Haemophilus influenzae [10] = test: Antimicrobial activity against drug-susceptible Haemophilus influenzae 4 after 20 hrs by agar dilution method; in short: as §1
Streptococcus pyogenes [11] = test: Antimicrobial activity against drug-susceptible Streptococcus pyogenes 1 after 20 hrs by agar dilution method; in short: as §1
Staphylococcus aureus [12] = test: Antimicrobial activity against drug-susceptible Staphylococcus aureus 209P JC-1 after 20 hrs by agar dilution method; in short: as §2
Haemophilus influenzae [13] = test: Antimicrobial activity against drug-susceptible Haemophilus influenzae 1 after 20 hrs by agar dilution method; in short: as §1
Haemophilus influenzae [14] = test: Antimicrobial activity against drug-susceptible Haemophilus influenzae 3 after 20 hrs by agar dilution method; in short: as §1
Streptococcus pneumoniae [15] = test: Antimicrobial activity against Streptococcus pneumoniae 7 expressing inducible ermB after 20 hrs by agar dilution method; in short: as §1
Streptococcus pneumoniae [16] = test: Antimicrobial activity against drug-susceptible Streptococcus pneumoniae 2 after 20 hrs by agar dilution method; in short: as §1
Moraxella catarrhalis [17] = test: Antimicrobial activity against drug-susceptible Moraxella catarrhalis 1 after 20 hrs by agar dilution method; in short: as §1
Streptococcus pneumoniae [18] = test: Antimicrobial activity against Streptococcus pneumoniae 8 expressing inducible ermB after 20 hrs by agar dilution method; in short: as §1
Staphylococcus aureus [19] = test: Antimicrobial activity against Staphylococcus aureus 5 expressing inducible ermB after 20 hrs by agar dilution method; in short: as §2
Staphylococcus aureus [20] = test: Antimicrobial activity against Staphylococcus aureus 4 constitutively expressing ermA after 20 hrs by agar dilution method; in short: as §2
Staphylococcus aureus [21] = test: Antimicrobial activity against Staphylococcus aureus 6 expressing inducible ermB after 20 hrs by agar dilution method; in short: as §2
Streptococcus pneumoniae [22] = test: Antimicrobial activity against Streptococcus pneumoniae 6 constitutively expressing ermB after 20 hrs by agar dilution method; details: Streptococcus pneumoniae, 20 h; read-out: MIC; in short: as §1
Streptococcus pneumoniae [23] = test: Antimicrobial activity against Streptococcus pneumoniae 4 constitutively expressing ermB after 20 hrs by agar dilution method; details: Streptococcus pneumoniae, 20 h; read-out: MIC; in short: as §1
Streptococcus pyogenes [24] = test: Antimicrobial activity against Streptococcus pyogenes 2 constitutively expressing ermB after 20 hrs by agar dilution method; in short: as §1
Streptococcus pneumoniae [25] = test: Antimicrobial activity against Streptococcus pneumoniae 5 constitutively expressing ermB/mefA after 20 hrs by agar dilution method; details: Streptococcus pneumoniae, 20 h; read-out: MIC; in short: as §1
[26] = Streptococcus pneumoniae, 20 h, read-out: MIC
[27] = Moraxella catarrhalis, 20 h, read-out: MIC
[28] = Streptococcus pyogenes, 20 h, read-out: MIC
[29] = Staphylococcus aureus, 20 h, read-out: MIC
[30] = Haemophilus influenzae, 20 h, read-out: MIC
[31] = Staphylococcus aureus, 209P, 20 h, read-out: MIC

MIC (Streptococcus pneumoniae [1]): 0.5 µg/mL (≈ 0.515 µM)
MIC (Moraxella catarrhalis [2]): 4 µg/mL (≈ 4.12 µM)
MIC (Streptococcus pneumoniae [3]): 0.25 µg/mL (≈ 0.257 µM)
MIC (Streptococcus pyogenes [4]): 4 µg/mL (≈ 4.12 µM)
MIC (Streptococcus pneumoniae [5]): 0.25 µg/mL (≈ 0.257 µM)
MIC (Streptococcus pneumoniae [6]): 0.13 µg/mL (≈ 0.134 µM)
MIC (Staphylococcus aureus [7]): 2 µg/mL (≈ 2.06 µM)
MIC (Haemophilus influenzae [8]): 4 µg/mL (≈ 4.12 µM)
MIC (Staphylococcus aureus [9]): 0.5 µg/mL (≈ 0.515 µM)
MIC (Haemophilus influenzae [10]): 32 µg/mL (≈ 32.9 µM)
MIC (Streptococcus pyogenes [11]): 0.5 µg/mL (≈ 0.515 µM)
MIC (Staphylococcus aureus [12]): 1 µg/mL (≈ 1.03 µM)
MIC (Haemophilus influenzae [13]): 64 µg/mL (≈ 65.9 µM)
MIC (Haemophilus influenzae [14]): 16 µg/mL (≈ 16.5 µM)
MIC (Streptococcus pneumoniae [15]): >128 µg/mL
MIC (Streptococcus pneumoniae [16]): 0.25 µg/mL (≈ 0.257 µM)
MIC (Moraxella catarrhalis [17]): 8 µg/mL (≈ 8.24 µM)
MIC (Streptococcus pneumoniae [18]): >128 µg/mL
MIC (Staphylococcus aureus [19]): 1 µg/mL (≈ 1.03 µM)
Structure (SMILES): CCOC(=O)[C@H]1[C@H](C)O[C@@H](O[C@H]2[C@H](N(C)C)[C@@H](O)[C@H](O[C@H]3[C@@H](CC=O)C[C@@H](C)[C@@H](O)CN(C)CCC(C/C=C/c4cnc5ccccc5c4)NC(=O)C[C@@H](OC(=O)CC)[C@@H]3OC)O[C@@H]2C)C[C@@]1(C)O (stereo in doubt; form 2)

MIC (Staphylococcus aureus [20]): > 128 µg/mL
MIC (Streptococcus pneumoniae [1]; [26]): 0.06 µg/mL (≈ 0.0607 µM)
MIC (Staphylococcus aureus [21]): 0.5 µg/mL (≈ 0.506 µM)
MIC (Moraxella catarrhalis [2]; [27]): 2 µg/mL (≈ 2.02 µM)
MIC (Streptococcus pneumoniae [3]; [26]): 0.06 µg/mL (≈ 0.0607 µM)
MIC (Streptococcus pyogenes [4]; [28]): 0.5 µg/mL (≈ 0.506 µM)
MIC (Streptococcus pneumoniae [5]; [26]): 0.06 µg/mL (≈ 0.0607 µM)
MIC (Streptococcus pneumoniae [6]; [26]): 0.03 µg/mL (≈ 0.0304 µM)
MIC (Staphylococcus aureus [7]; [29]): 0.5 µg/mL (≈ 0.506 µM)
MIC (Haemophilus influenzae [8]; [30]): 4 µg/mL (≈ 4.05 µM)
MIC (Staphylococcus aureus [9]; [29]): 0.25 µg/mL (≈ 0.253 µM)
MIC (Haemophilus influenzae [10]; [30]): 8 µg/mL (≈ 8.1 µM)
MIC (Streptococcus pyogenes [11]; [28]): 0.13 µg/mL (≈ 0.132 µM)
MIC (Staphylococcus aureus [12]; [31]): 0.25 µg/mL (≈ 0.253 µM)
MIC (Haemophilus influenzae [13]; [30]): 64 µg/mL (≈ 64.8 µM)
MIC (Haemophilus influenzae [14]; [30]): 8 µg/mL (≈ 8.1 µM)
MIC (Streptococcus pneumoniae [15]; [26]): 32 µg/mL (≈ 32.4 µM)
MIC (Streptococcus pneumoniae [16]; [26]): 0.06 µg/mL (≈ 0.0607 µM)
MIC (Moraxella catarrhalis [17]; [27]): 2 µg/mL (≈ 2.02 µM)
MIC (Streptococcus pneumoniae [18]; [26]): 32 µg/mL (≈ 32.4 µM)
MIC (Staphylococcus aureus [19]; [29]): 0.25 µg/mL (≈ 0.253 µM)
MIC (Streptococcus pneumoniae [22]): > 128 µg/mL
MIC (Streptococcus pneumoniae [23]): > 128 µg/mL
MIC (Streptococcus pyogenes [24]): > 128 µg/mL
MIC (Streptococcus pneumoniae [25]): > 128 µg/mL
Structure (SMILES): CCOC(=O)[C@H]1[C@H](C)O[C@@H](O[C@H]2[C@H](N(C)C)[C@@H](O)[C@H](O[C@H]3[C@@H](CC=O)C[C@@H](C)[C@@H](O)CN(C)CCC[C@@H](CCCc4ccnc5ccccc45)OC(=O)C[C@@H](OC(=O)CC)[C@@H]3OC)O[C@@H]2C)C[C@@]1(C)O

MIC (Streptococcus pneumoniae [1]): 0.06 µg/mL (≈ 0.0617 µM)
MIC (Moraxella catarrhalis [2]): 4 µg/mL (≈ 4.11 µM)
MIC (Streptococcus pneumoniae [3]): 0.06 µg/mL (≈ 0.0617 µM)
MIC (Streptococcus pyogenes [4]): 1 µg/mL (≈ 1.03 µM)
MIC (Streptococcus pneumoniae [5]): 0.06 µg/mL (≈ 0.0617 µM)
MIC (Streptococcus pneumoniae [6]): 0.03 µg/mL (≈ 0.0308 µM)
MIC (Staphylococcus aureus [7]): 2 µg/mL (≈ 2.06 µM)
MIC (Haemophilus influenzae [8]): 2 µg/mL (≈ 2.06 µM)
MIC (Staphylococcus aureus [9]): 0.5 µg/mL (≈ 0.514 µM)
MIC (Haemophilus influenzae [10]): 16 µg/mL (≈ 16.4 µM)
MIC (Streptococcus pyogenes [11]): 0.25 µg/mL (≈ 0.257 µM)
MIC (Staphylococcus aureus [12]): 1 µg/mL (≈ 1.03 µM)
MIC (Haemophilus influenzae [13]): 32 µg/mL (≈ 32.9 µM)
MIC (Haemophilus influenzae [14]): 8 µg/mL (≈ 8.22 µM)
MIC (Streptococcus pneumoniae [15]): 8 µg/mL (≈ 8.22 µM)
MIC (Streptococcus pneumoniae [16]): 0.06 µg/mL (≈ 0.0617 µM)
MIC (Moraxella catarrhalis [17]): 8 µg/mL (≈ 8.22 µM)
MIC (Streptococcus pneumoniae [18]): 8 µg/mL (≈ 8.22 µM)
Structure (SMILES): CCOC(=O)[C@H]1[C@H](C)O[C@@H](O[C@H]2[C@H](N(C)C)[C@@H](O)[C@H](O[C@H]3[C@@H](CC=O)C[C@@H](C)[C@@H](O)CN(C)CCC(CCCc4cnc5ccccc5c4)NC(=O)C[C@@H](OC(=O)CC)[C@@H]3OC)O[C@@H]2C)C[C@@]1(C)O (stereo in doubt)

MIC (Staphylococcus aureus [20]): > 128 µg/mL
MIC (Streptococcus pneumoniae [1]; [26]): 0.06 µg/mL (≈ 0.0609 µM)
MIC (Staphylococcus aureus [21]): 1 µg/mL (≈ 1.01 µM)
MIC (Moraxella catarrhalis [2]; [27]): 2 µg/mL (≈ 2.03 µM)
MIC (Streptococcus pneumoniae [3]; [26]): 0.06 µg/mL (≈ 0.0609 µM)
MIC (Streptococcus pyogenes [4]; [28]): 1 µg/mL (≈ 1.01 µM)
MIC (Streptococcus pneumoniae [5]; [26]): 0.06 µg/mL (≈ 0.0609 µM)
MIC (Streptococcus pneumoniae [6]; [26]): 0.06 µg/mL (≈ 0.0609 µM)
MIC (Staphylococcus aureus [7]; [29]): 2 µg/mL (≈ 2.03 µM)
MIC (Haemophilus influenzae [8]; [30]): 16 µg/mL (≈ 16.2 µM)
MIC (Staphylococcus aureus [9]; [29]): 0.5 µg/mL (≈ 0.507 µM)
MIC (Haemophilus influenzae [10]; [30]): 16 µg/mL (≈ 16.2 µM)
MIC (Streptococcus pyogenes [11]; [28]): 0.25 µg/mL (≈ 0.254 µM)
MIC (Staphylococcus aureus [12]; [31]): 1 µg/mL (≈ 1.01 µM)
MIC (Haemophilus influenzae [13]; [30]): 64 µg/mL (≈ 65 µM)
MIC (Haemophilus influenzae [14]; [30]): 16 µg/mL (≈ 16.2 µM)
MIC (Streptococcus pneumoniae [15]; [26]): 4 µg/mL (≈ 4.06 µM)
MIC (Streptococcus pneumoniae [16]; [26]): 0.13 µg/mL (≈ 0.132 µM)
MIC (Moraxella catarrhalis [17]; [27]): 2 µg/mL (≈ 2.03 µM)
MIC (Streptococcus pneumoniae [18]; [26]): 2 µg/mL (≈ 2.03 µM)
MIC (Staphylococcus aureus [19]; [29]): 0.5 µg/mL (≈ 0.507 µM)
MIC (Streptococcus pneumoniae [22]): 64 µg/mL (≈ 65 µM)
MIC (Streptococcus pneumoniae [23]): 64 µg/mL (≈ 65 µM)
MIC (Streptococcus pyogenes [24]): 64 µg/mL (≈ 65 µM)
MIC (Streptococcus pneumoniae [25]): 64 µg/mL (≈ 65 µM)
Structure (SMILES): CCOC(=O)[C@H]1[C@H](C)O[C@@H](O[C@H]2[C@H](N(C)C)[C@@H](O)[C@H](O[C@H]3[C@@H](CC=O)C[C@@H](C)[C@@H](O)CN(C)CCC[C@H](C/C=C/c4cccc5ccccc45)OC(=O)C[C@@H](OC(=O)CC)[C@@H]3OC)O[C@@H]2C)C[C@@]1(C)O
